Experimental findings from ChEMBL document CHEMBL4513216, “Probing the Open Global Health Chemical Diversity Library for Multistage-Active Starting Points for Next-Generation Antimalarials” (ACS Infect Dis, 2020) are described below.

The structures appear in SMILES notation.

The series can be described thus: Toxicity liver stage against HepG2, at 10uM. On the set-up: test concentration 10 uM, cell line HepG2-A16-CD81EGFP. The class given is cell-based. The conditions noted are these: human, HepG2-A16-CD81EGFP cells; read-out: INHIBITION
The gist of the method:
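Uninfected HepG2-A16-CD81EGFP cells, 3 × 10^3 per well, 1536-well, plated on prespotted compound at 10 μM final, parasite-free screening media added to match infected plates; puromycin 10 μM positive, DMSO 0.5% negative; run in parallel with 48 h PbLuc assay at 37 °C, 5% CO2; viability by CellTiter-Glo luminescence, normalized to controls.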
In the case of `CC(CNC(=O)Nc1ccc(C#N)cc1)N1CCc2ccccc21` (stereo unspecified), the cytotoxicity at 10 µM was -5.71%.

Take `Cc1ccc(S(=O)(=O)n2ccn(C(=O)CC(C)C)c2=O)cc1`: the cytotoxicity at 10 µM came out at 11.2%.

Take `CC1(C)CNC(=O)CN(C(=O)CCc2ccccc2)C1`: the cytotoxicity at 10 µM was -8.57%.

For the molecule `O=C1CN(S(=O)(=O)CC(F)(F)F)CC(O)CN1CCCc1ccccc1` (stereo unspecified), the cytotoxicity at 10 µM is -7.99%.

For the molecule `O=C(Nc1cnc(Oc2ccccc2F)nc1)C1CC1`, the cytotoxicity at 10 µM was determined as 0.0701%.

As to `CC(C)=CCC/C(C)=C\CNCc1ccco1`, the cytotoxicity at 10 µM was -12.6%.

Take `COc1ccc(C(C)N(C)Cc2c(C(C)C)[nH]c3ncccc23)cc1` (stereo unspecified): the cytotoxicity at 10 µM is -7.99%.

Consider `Cc1nc(C2CCCN2C(=O)c2ccccc2)ncc1C(N)=O` (stereo unspecified), for which the cytotoxicity at 10 µM is -1.47%.

On to `CN(Cc1ccc2c(c1)OCO2)Cc1cscn1`, for which the cytotoxicity at 10 µM is -11.1%.

Consider `CS(=O)(=O)NCCC(=O)Nc1ccccc1N1CCc2ccccc21`, for which the cytotoxicity at 10 µM worked out at 11.9%.

On to `COC(=O)c1ccc(N2CCN(C(=O)CC(F)(F)F)C(C)C2)cc1` (stereo unspecified), for which the cytotoxicity at 10 µM is 4.42%.

For `Cc1ccc(C(=O)NCCCN(C)S(C)(=O)=O)c(=O)[nH]1`, the cytotoxicity at 10 µM was -5.89%.

Consider `COc1cc(CN(C)C(=O)NCc2ccccn2)ccc1SC`, for which the cytotoxicity at 10 µM is -8.42%.

In the case of `CCC(CC)c1cc(CNC(=O)N2CCC(CO)CC2)on1`, the cytotoxicity at 10 µM was found to be 3.76%.

In the case of `CCc1nc(CN2CCCN(c3cnc4ccccc4n3)CC2)no1`, the cytotoxicity at 10 µM is 22%.

Regarding `CC(=O)NCc1ccc(C(=O)N2CCCC(n3cncn3)C2)o1` (stereo unspecified), the cytotoxicity at 10 µM is 17.1%.

Turning to `O=C(O)CCN(Cc1ccc(F)c(F)c1)C(=O)C1CC1`, the cytotoxicity at 10 µM amounted to 1.04%.

On to `O=C(c1ccc2[nH]ccc2c1)N1CCCCC1c1nc[nH]n1` (stereo unspecified), for which the cytotoxicity at 10 µM is -9.04%.

`Cc1nc2n(n1)CC(NCC(=O)NCCC1=CCCCC1)CC2` (stereo unspecified): the cytotoxicity at 10 µM was -9.36%.

Regarding `CC(NCC1CCN(CCO)CC1)c1cccc(Cl)c1` (stereo unspecified), the cytotoxicity at 10 µM is -12.5%.

As for `CC(NC(=O)Nc1nccs1)C(=O)NC1CCCC1` (stereo unspecified), the cytotoxicity at 10 µM is 1.87%.

For the molecule `O=C(NCc1cccc(F)c1)Nc1ccn(CCN2CCOCC2)n1`, the cytotoxicity at 10 µM is -8.45%.

Turning to `CCCc1nn(Cc2ccc(Br)s2)c(=O)o1`, the cytotoxicity at 10 µM amounted to 3.81%.

In the case of `Cc1cccc(C(=O)N2CCN(S(C)(=O)=O)[C@@H](C)C2)c1C`, the cytotoxicity at 10 µM is 3.46%.

Turning to `COc1cccc(CNCCc2cc(F)cc3c2OCOC3)c1`, the cytotoxicity at 10 µM was -23.1%.

Take `CC(C)O[C@@H]1CC[C@H]2[C@H]1OCCN2C(=O)c1nn(C)c2ccccc12`: the cytotoxicity at 10 µM is -0.824%.

In the case of `c1ccc(CN2C[C@@H]3OCCN(c4cccnc4)[C@@H]3C2)nc1`, the cytotoxicity at 10 µM is -72.8%.

As for `COCCC1COC2(CCN(C(=O)c3ccccc3)CC2)C1` (stereo unspecified), the cytotoxicity at 10 µM was -87.5%.

With `Cc1nc(NCC2CC2)nc2c1COCC21CCN(CC(=O)N(C)C)C1` (stereo unspecified), the cytotoxicity at 10 µM was -78.5%.

As for `COCCO[C@H]1CCN(C(=O)c2ccsc2)[C@H]1Cc1ccncc1`, the cytotoxicity at 10 µM is -75.4%.

As to `Cc1noc(C)c1CN1CC[C@H]2C[C@H](c3nccs3)O[C@@H]2C1`, the cytotoxicity at 10 µM is -70.7%.

On to `c1ccc(CO[C@H]2CC[C@H]3[C@H]2OCCN3CCN2CCCCC2)nc1`, for which the cytotoxicity at 10 µM was -7.16%.

As to `CO[C@@H]1CO[C@@]2(CCCN(S(=O)(=O)c3ccccc3)C2)C1`, the cytotoxicity at 10 µM is -79.8%.

As for `CC1=N[C@@]2(CC[C@@H]3CN(S(=O)(=O)CC(C)C)C[C@@H]32)C(=O)N1CC(C)C`, the cytotoxicity at 10 µM was -1.34%.

For the molecule `CS(=O)(=O)N1CCC(c2nnc3ccc(C(=O)N4CCCC4)cn23)C1` (stereo unspecified), the cytotoxicity at 10 µM stood at 1.47%.

For the molecule `COCCN(C)C(C(=O)O)c1ccc(F)c(Cl)c1` (stereo unspecified), the cytotoxicity at 10 µM amounted to 12.2%.

On to `CN(CCO)C[C@@H]1CN(C(=O)Cc2ccc3ccccc3c2)C[C@@H]1CO`, for which the cytotoxicity at 10 µM is -1.96%.

In the case of `Cn1ccnc1-c1cn(CCc2nnc(N)s2)nn1`, the cytotoxicity at 10 µM is -4.3%.

`COC(=O)c1cc(OCC2CCC2)cc(C(=O)NCC(C)(C)O)c1`: the cytotoxicity at 10 µM worked out at 4.01%.

Take `CNC(=O)CNCC1(O)CCCN(Cc2ccc(F)c(F)c2)C1=O` (stereo unspecified): the cytotoxicity at 10 µM was -9.88%.

As for `CN(CCc1ccccc1)Cc1cc(C(=O)N2CCSCC2)no1`, the cytotoxicity at 10 µM came to 3.88%.

`COc1ccc2c(CN3CCCN(Cc4ccncc4)CC3)n[nH]c2c1`: the cytotoxicity at 10 µM is -4.32%.

Turning to `COC(=O)CNCC1(O)CCCN(Cc2cccc(F)c2F)C1=O` (stereo unspecified), the cytotoxicity at 10 µM was -6.87%.

With `COc1cccc(CCC2CCCN(C(=O)c3ccc(=O)n(C)n3)C2)c1` (stereo unspecified), the cytotoxicity at 10 µM stood at 4.34%.

Turning to `COc1cccn(CC(=O)N(C)CCC2CCOCC2)c1=O`, the cytotoxicity at 10 µM was -19%.

`C[C@@H]1CN(CCOCc2ccccc2)CC[C@@]1(O)C1CCC1`: the cytotoxicity at 10 µM was found to be 1.4%.

For the molecule `COc1ccc2c(CN3CCN(Cc4cccc(F)c4)CC3)n[nH]c2c1`, the cytotoxicity at 10 µM was -1.86%.

As for `CSCC1CCN(c2nc(N)ncc2C)CC1`, the cytotoxicity at 10 µM is -5.2%.

Turning to `Cc1ccc(CN2C(=O)OCC2CO)c2ccccc12` (stereo unspecified), the cytotoxicity at 10 µM was -5.21%.

For the molecule `O=C(O)c1ccnc(-c2ccnc(N3CCC4(CCO4)CC3)n2)c1`, the cytotoxicity at 10 µM is -10.7%.

In the case of `COCC(=O)N1CCC2(CCCN(Cc3cc(OC)ccc3F)C2)C1` (stereo unspecified), the cytotoxicity at 10 µM was -1.62%.

On to `COCCN1CCCC2(CCN(C(=O)c3cnc(O)cn3)C2)C1=O` (stereo unspecified), for which the cytotoxicity at 10 µM came out at 0.0942%.

Take `CS(=O)(=O)N[C@H]1CN(C(=O)CCc2ccco2)C[C@@H]1C1CC1`: the cytotoxicity at 10 µM is 2.7%.

As for `CCc1nnc(CN2CCN(c3cccc(OC)c3)C(=O)C2)o1`, the cytotoxicity at 10 µM is 18.4%.

Regarding `CN(Cc1ccccn1)C(C(=O)O)c1ccc2c(c1)OCO2` (stereo unspecified), the cytotoxicity at 10 µM was determined as 1.16%.

With `CN1CCN(C(=O)C2CN(Cc3cc4ccccc4o3)CCN2)CC1` (stereo unspecified), the cytotoxicity at 10 µM was -8.2%.

Consider `CCC(C)N(Cc1ccncc1)C(=O)CCC(=O)OC` (stereo unspecified), for which the cytotoxicity at 10 µM was -14.5%.

With `CCCn1ncc(C(=O)N(C)Cc2cc(C3CC3)[nH]n2)c1C`, the cytotoxicity at 10 µM is -4.65%.

Regarding `Cn1ccc2ccc(C(=O)N3CCN(C(=O)N4CCOCC4)CC3)cc21`, the cytotoxicity at 10 µM was -21.1%.

As to `Cc1noc(C)c1CN1CC2(CCN(C(=O)c3cscn3)CC2)CC1=O`, the cytotoxicity at 10 µM is -8.86%.

With `COc1ccc(-n2nnc(C(=O)NC(C)C)c2C2CC2)cc1`, the cytotoxicity at 10 µM is -14.7%.

As for `CNC(=O)c1cccc(C2CNCCN2C(C)=O)c1` (stereo unspecified), the cytotoxicity at 10 µM was determined as 0.384%.

With `CN1CCN(C2CCN(CCOc3ccccc3)CC2)C1=O`, the cytotoxicity at 10 µM is -2.15%.

With `CCn1cc(CN2CCCN(C(=O)CCN3CCCC3=O)CC2)cn1`, the cytotoxicity at 10 µM came out at 0.428%.

Regarding `Cc1ccsc1CNC(=O)CCc1c(C)nc2cc(O)nn2c1C`, the cytotoxicity at 10 µM is -7.01%.

Consider `CC1CCN(CCNC(=O)c2scnc2Cl)CC1`, for which the cytotoxicity at 10 µM is -4.2%.

Regarding `COc1c(CNC2CCN(c3ccccn3)CC2)c(C(C)C)nn1C`, the cytotoxicity at 10 µM is -8.06%.

Regarding `CCc1nc(C2CCCN2C(=O)CCc2nc(C(C)(C)C)no2)no1` (stereo unspecified), the cytotoxicity at 10 µM was -0.819%.

As to `Cc1nc(C)n(CC2CCCN2CC(=O)Nc2cc(C)on2)n1` (stereo unspecified), the cytotoxicity at 10 µM was -2.11%.

Turning to `c1cc(CNCC2CNc3ccnn3C2)cc(OC2CCCCC2)n1` (stereo unspecified), the cytotoxicity at 10 µM is -8.78%.

Take `CC(C)Cc1cc(NC(=O)c2ccc(=O)[nH]n2)n(C)n1`: the cytotoxicity at 10 µM is -10.1%.

With `NC(=O)NCC1CCCCN1C(=O)c1cccc(C(F)(F)F)c1` (stereo unspecified), the cytotoxicity at 10 µM is -7.32%.

For `COCCCNC(=O)CN(C)C(=O)c1cc(C)ccc1O`, the cytotoxicity at 10 µM was -6.81%.

As to `O=C(Nc1ccc(CCN2CCC(O)CC2)cc1)C1CCOCC1`, the cytotoxicity at 10 µM was -8.08%.

Consider `CC(C)(C)c1nnc(CN2CCOC(Cn3cncn3)C2)o1` (stereo unspecified), for which the cytotoxicity at 10 µM is -1.5%.

Regarding `Cc1cc(C)n(CC2CN(Cc3cscn3)CCO2)n1` (stereo unspecified), the cytotoxicity at 10 µM is -2.68%.

For the molecule `CC(C)Oc1ncccc1CNC(=O)N1CCC(C(N)=O)C1` (stereo unspecified), the cytotoxicity at 10 µM was -6.08%.

Consider `Cc1ccc(C2CCCN2Cc2nc3c(cnn3C)c(=O)[nH]2)cc1C` (stereo unspecified), for which the cytotoxicity at 10 µM is -0.858%.

For the molecule `CCN(CC1CCCO1)C(=O)Nc1ccc(F)cc1OC` (stereo unspecified), the cytotoxicity at 10 µM was -8.98%.

Consider `COCCCN1CCc2cncnc2C1`, for which the cytotoxicity at 10 µM is -9.68%.

With `Cc1noc(Cl)c1CCC(=O)N1CCc2sccc2C1`, the cytotoxicity at 10 µM stood at 2.65%.

With `CC(NCc1ccc(F)cc1)c1ccc(OCC(=O)NC2CC2)cc1` (stereo unspecified), the cytotoxicity at 10 µM is 3.99%.

Turning to `Cc1nc(C)n(C2CCCN(C(=O)c3csc(C(C)C)n3)C2)n1` (stereo unspecified), the cytotoxicity at 10 µM was -1.72%.

Consider `COc1ccc(CN2CCN(C(C)c3nc(C4CC4)no3)CC2)cc1` (stereo unspecified), for which the cytotoxicity at 10 µM amounted to 4.31%.

`COc1ccc(CC(=O)N2CCN(c3nccn3C)CC2)cc1`: the cytotoxicity at 10 µM stood at 5.06%.

Consider `Cc1nccc(C2(C)CCCNC2)n1` (stereo unspecified), for which the cytotoxicity at 10 µM turned out to be 9.22%.

Take `COc1ccc(CN2CCn3cc(CN4CCN(C)CC4)nc3C2)cc1`: the cytotoxicity at 10 µM is -0.00161%.

In the case of `COCCN1CCO[C@H]2CN(Cc3cc[nH]n3)C[C@H]21`, the cytotoxicity at 10 µM is -105%.

As for `COCCN1CCC2(C1)c1ccccc1S(=O)(=O)N2C` (stereo unspecified), the cytotoxicity at 10 µM is 11.4%.

As to `O=C([C@@H]1COC[C@H]2CN(C3CCCC3)C[C@H]21)N1CCCCO1`, the cytotoxicity at 10 µM was -1.11%.

Take `Fc1cnc(N2CCCC3(CCN(Cc4ccoc4)C3)C2)nc1` (stereo unspecified): the cytotoxicity at 10 µM was -80.6%.

Take `O=C(c1ccncc1)N1CCC2(CCCN(c3ncc(F)cn3)C2)C1` (stereo unspecified): the cytotoxicity at 10 µM is -105%.

Turning to `Cn1ncc2c(NC3CCC(N)CC3)nc(C(C)(C)C)nc21` (stereo unspecified), the cytotoxicity at 10 µM is 8%.

`Cn1cc(CCC(=O)N2C[C@@H]3CC[C@H]2CN(Cc2cccnc2)C3)cn1`: the cytotoxicity at 10 µM was -12.4%.

Regarding `CC(C)(C)c1ccc(OCC(=O)O)c(CN2C[C@H]3CC(O)C[C@H]3C2)c1` (stereo partly specified), the cytotoxicity at 10 µM is 3.46%.

For `Cc1nc[nH]c1CN1C[C@H]2CC[C@@H](C1)N(C(=O)CCn1cncn1)C2`, the cytotoxicity at 10 µM was found to be 1.15%.
